Published values of several laboratories.
Values after ≈ are worked out from the molar mass of the structure shown.
Organism: Pseudomonas aeruginosa

SMILES | assay | test system | setting | endpoint | result
CC1(C)SC2C(NC(=O)C(NC(=O)C3=C(O)C(Cc4ccccc4)NC3=O)c3ccccc3)C(=O)N2C1C(=O)O (centres unmarked) | microbial growth, well diffusion | PAO1 | 200 µM | inhibition zone | 10.7 mm
CC(C)Oc1c(NC(=O)c2ccc(NC(=O)[C@H](CC(N)=O)NC(=O)c3ccc(NC(=O)C(C)Oc4ccc(C#N)cc4)cc3)cc2)ccc(C(=O)Nc2ccc(C(=O)O)cc2)c1O (some centres unmarked) | microbial growth | PA14 | – | MIC | > 64 mg/L
CC1(C)SC2C(NC(=O)C(NC(=O)C3=C(O)C4CCCN4C3=O)c3ccccc3)C(=O)N2C1C(=O)O (centres unmarked) | microbial growth, well diffusion | PAO1 | 200 µM | inhibition zone | 12 mm
CC(C)Oc1c(NC(=O)c2ccc(NC(=O)[C@H](CC(N)=O)NC(=O)c3ccc(NC(=O)c4ccc(C5(C(F)(F)F)N=N5)cc4)cc3)cc2)ccc(C(=O)Nc2ccc(C(=O)O)cc2)c1O | microbial growth | PA14 | – | MIC | > 64 mg/L
COc1c(C)c(OCc2ccccc2)c(C)c(O)c1C(=O)/C=C/c1ccccc1 | microbial killing, broth dilution | ATCC27853 | – | MBC | > 5000 mg/L
C#CCCCCCCCCC=CCC(O)CC(O)CO (centres unmarked) | microbial growth, broth dilution | ATCC27853 | – | IC50 | > 200 mg/L
COc1cc(C=CC(=O)CC(c2ccc(N(C)C)cc2)n2ccnc2)ccc1O (centres unmarked) | microbial growth, disc diffusion | ATCC27853 | 250 µg/mL | inhibition zone | 7.66 mm
CC(C)Oc1c(NC(=O)c2ccc(NC(=O)[C@H](CC(N)=O)NC(=O)c3ccc(NC(=O)c4cc(C#N)cn4C)cc3)cc2)ccc(C(=O)Nc2ccc(C(=O)O)cc2)c1O | microbial growth | PA14 | – | MIC | > 64 mg/L
COc1cc(C=Cc2cc(-c3ccccc3)nc(O)n2)ccc1O | microbial growth, disc diffusion | ATCC27853 | 500 µg/mL | inhibition zone | 14.3 mm
C#CCCCCCCCCCCCC(O)CC(O)CO (centres unmarked) | microbial growth, broth dilution | ATCC27853 | – | IC50 | > 200 mg/L
COc1c(C)c(OC(C)=O)c(C)c(O)c1C(=O)/C=C/c1ccccc1 | microbial killing, broth dilution | ATCC27853 | – | MBC | > 5000 mg/L
O=C(Sc1cccccc1=O)c1ccccc1 | microbial growth, broth dilution | ATCC27853 | – | MIC80 | > 71.4 µM
COc1c(C)c(OC(=O)c2ccccc2)c(C)c(O)c1C(=O)/C=C/c1ccccc1 | microbial killing, broth dilution | ATCC27853 | – | MBC | > 5000 mg/L
COc1cc(Cc2cnc(N)nc2N)cc(OC)c1OC | microbial killing, broth dilution | – | 48 h | MBC | 16 mg/L
CN[C@H](CC(C)C)C(=O)N[C@H]1C(=O)N[C@@H](CC(N)=O)C(=O)N[C@H]2C(=O)N[C@H]3C(=O)N[C@H](C(=O)N[C@H](C(=O)O)c4cc(O)cc(O)c4-c4cc3ccc4O)[C@H](O)c3ccc(c(Cl)c3)Oc3cc2cc(c3O[C@@H]2O[C@H](CO)[C@@H](O)[C@H](O)[C@H]2O[C@H]2C[C@](C)(N)[C@H](O)[C@H](C)O2)Oc2ccc(cc2Cl)[C@H]1O | microbial killing, broth dilution | ATCC9027 | – | MBC | > 128 µM
CCCCCC(=O)Oc1c(C)c(O)c(C(=O)/C=C/c2ccccc2)c(OC)c1C | microbial killing, broth dilution | ATCC27853 | – | MBC | > 5000 mg/L
CCN1CCN(C(=O)N[C@@H](C(=O)N[C@@H]2C(=O)N3[C@@H]2SC(C)(C)[C@@H]3C(=O)O)c2ccccc2)C(=O)C1=O | microbial growth, well diffusion | PAO1 | 200 µM | inhibition zone | 19 mm
CC(C)Oc1c(NC(=O)c2ccc(NC(=O)[C@H](CC(N)=O)NC(=O)c3ccc(NC(=O)c4ccc(S(C)(=O)=O)cc4)cc3)cc2)ccc(C(=O)Nc2ccc(C(=O)O)cc2)c1O | microbial growth | PA14 | – | MIC | > 64 mg/L

SMILES | assay | test system | setting | endpoint | result
O=C(Cc1ccccc1)Sc1cccccc1=O | microbial growth, broth dilution | ATCC27853 | – | MIC80 | > 71.4 µM
COc1cc(C=CC(=O)CC(c2ccc([N+](=O)[O-])cc2)n2ccnc2)ccc1O (centres unmarked) | microbial growth, disc diffusion | ATCC27853 | 500 µg/mL | inhibition zone | 7.67 mm
O=c1cccccc1Sc1cccccc1=O | microbial growth, broth dilution | ATCC27853 | – | MIC80 | > 71.4 µM
CC(C)Oc1c(NC(=O)c2ccc(NC(=O)[C@H](CC(N)=O)NC(=O)c3ccc(CNC(=O)c4ccc(C#N)cc4)cc3)cc2)ccc(C(=O)Nc2ccc(C(=O)O)cc2)c1O | microbial growth | PA14 | – | MIC | > 64 mg/L
COc1c(C)c(OC(C)=O)c(C)c(OC(C)=O)c1C(=O)/C=C/c1ccccc1 | microbial killing, broth dilution | ATCC27853 | – | MBC | > 5000 mg/L
COc1cc(C=Cc2cc(-c3ccc(N(C)C)cc3)nc(O)n2)ccc1O | microbial growth, disc diffusion | ATCC27853 | 250 µg/mL | inhibition zone | 7 mm
COc1c(C)c(OS(=O)(=O)c2ccc3ccccc3c2)c(C)c(OS(=O)(=O)c2ccc3ccccc3c2)c1C(=O)/C=C/c1ccccc1 | microbial killing, broth dilution | ATCC27853 | – | MBC | > 5000 mg/L
CC(C)Oc1c(NC(=O)c2ccc(NC(=O)[C@H](CC(N)=O)NC(=O)c3ccc(-c4nn[nH]c4-c4ccc(C#N)cc4)cc3)cc2)ccc(C(=O)Nc2ccc(C(=O)O)cc2)c1O | microbial growth | PA14 | – | MIC | > 64 mg/L
CC(C)c1cccc(=O)c(O)c1 | microbial growth, broth dilution | ATCC27853 | – | MIC80 | > 71.4 µM
CC1(C)S[C@@H]2[C@H](NC(=O)C(C(=O)O)c3ccccc3)C(=O)N2[C@H]1C(=O)O (some centres unmarked) | microbial growth, well diffusion | PAO1 | 200 µM | inhibition zone | 9.3 mm
C=CCOc1c(C)c(O)c(C(=O)/C=C/c2ccccc2)c(OC)c1C | microbial killing, broth dilution | ATCC27853 | – | MBC | > 5000 mg/L
CC[C@H](C)[C@H](NC(=O)OCC1c2ccccc2-c2ccccc21)C(=O)Sc1cccccc1=O | microbial growth, broth dilution | ATCC27853 | – | MIC80 | > 71.4 µM
C[C@H]1NCc2cc(-c3ccc4c(=O)c(C(=O)O)cn(C5CC5)c4c3OC(F)F)ccc21 | microbial growth, broth dilution | – | clinical isolate | MIC50 | 2 mg/L (≈ 4.69 µM)
CN1CC(O)=C(C(=O)NC(C(=O)NC2C(=O)N3C2SC(C)(C)C3C(=O)O)c2ccccc2)C1=O (centres unmarked) | microbial growth, well diffusion | PAO1 | 200 µM | inhibition zone | 12.3 mm
O=C(O)c1cn(C2CC2)c2cc(N3CCNCC3)c(F)cc2c1=O | microbial growth, disc diffusion | – | 100 µg/mL, 24 h | inhibition zone | 16 mm
CC1(C)S[C@@H]2[C@H](NC(=O)[C@H](N)c3ccc(O)cc3)C(=O)N2[C@H]1C(=O)O | microbial growth, disc diffusion | ATCC27853 | 500 µg/mL | inhibition zone | 13.8 mm
COc1c(C)c(OC)c2c(c1C)OC(c1ccccc1)CC2=O (centres unmarked) | microbial killing, broth dilution | ATCC27853 | – | MBC | > 5000 mg/L
